Assay results: ChEMBL document CHEMBL1148782, “Inhibitors of tumor progression loci-2 (Tpl2) kinase and tumor necrosis factor alpha (TNF-alpha) production: selectivity and in vivo antiinflammatory activity of novel 8-substituted-4-anilino-6-aminoquinoline-3-carbonitriles” (J Med Chem, 2007)
In brackets after ≈: the same amount, converted by molar mass.

Tests used:
[1] = molecular target: Mitogen-activated protein kinase kinase kinase 8 (Homo sapiens, UniProt P41279); assay: Inhibition of Tpl2 by ELISA
Chain of Mitogen-activated protein kinase kinase kinase 8 (P41279 whole entry): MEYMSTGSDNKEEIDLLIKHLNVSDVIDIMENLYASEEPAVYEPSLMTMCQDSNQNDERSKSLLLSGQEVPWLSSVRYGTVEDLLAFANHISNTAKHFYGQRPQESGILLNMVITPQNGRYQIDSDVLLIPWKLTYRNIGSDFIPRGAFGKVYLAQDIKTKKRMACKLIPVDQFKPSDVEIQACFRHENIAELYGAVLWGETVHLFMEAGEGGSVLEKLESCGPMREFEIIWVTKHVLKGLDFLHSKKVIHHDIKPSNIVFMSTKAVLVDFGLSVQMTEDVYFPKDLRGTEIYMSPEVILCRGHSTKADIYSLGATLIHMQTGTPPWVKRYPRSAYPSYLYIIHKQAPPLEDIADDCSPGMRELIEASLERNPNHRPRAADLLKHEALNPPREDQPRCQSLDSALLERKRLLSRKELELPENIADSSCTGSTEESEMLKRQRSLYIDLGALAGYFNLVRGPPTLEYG

[2] = molecular target: MAP kinase-activated protein kinase 2 (Homo sapiens, UniProt P49137); assay: Inhibition of MK2
Chain of MAP kinase-activated protein kinase 2 (P49137 whole entry): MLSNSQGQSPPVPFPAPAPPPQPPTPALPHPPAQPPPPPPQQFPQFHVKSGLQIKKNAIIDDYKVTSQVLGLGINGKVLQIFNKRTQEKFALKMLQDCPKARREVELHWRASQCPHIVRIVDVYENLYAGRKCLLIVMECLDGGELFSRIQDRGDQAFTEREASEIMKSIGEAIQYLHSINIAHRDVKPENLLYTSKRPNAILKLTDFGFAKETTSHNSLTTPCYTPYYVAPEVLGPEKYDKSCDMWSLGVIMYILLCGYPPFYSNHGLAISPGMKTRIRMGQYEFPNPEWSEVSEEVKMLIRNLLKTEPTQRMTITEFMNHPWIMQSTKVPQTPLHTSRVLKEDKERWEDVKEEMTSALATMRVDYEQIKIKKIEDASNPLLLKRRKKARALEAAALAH

[3] = test system: Blood; assay: Inhibition of LPS-stimulated TNFalpha production in human blood; assay type: functional
[4] = molecular target: cAMP-dependent protein kinase (PKA) (Homo sapiens, UniProt P22694+P17612+P22612); assay: Inhibition of PKA; assay type: protein assay
[5] = molecular target: Ribosomal protein S6 kinase beta-1 (Homo sapiens, UniProt P23443); assay: Inhibition of S6K
Chain of Ribosomal protein S6 kinase beta-1 (P23443 whole entry): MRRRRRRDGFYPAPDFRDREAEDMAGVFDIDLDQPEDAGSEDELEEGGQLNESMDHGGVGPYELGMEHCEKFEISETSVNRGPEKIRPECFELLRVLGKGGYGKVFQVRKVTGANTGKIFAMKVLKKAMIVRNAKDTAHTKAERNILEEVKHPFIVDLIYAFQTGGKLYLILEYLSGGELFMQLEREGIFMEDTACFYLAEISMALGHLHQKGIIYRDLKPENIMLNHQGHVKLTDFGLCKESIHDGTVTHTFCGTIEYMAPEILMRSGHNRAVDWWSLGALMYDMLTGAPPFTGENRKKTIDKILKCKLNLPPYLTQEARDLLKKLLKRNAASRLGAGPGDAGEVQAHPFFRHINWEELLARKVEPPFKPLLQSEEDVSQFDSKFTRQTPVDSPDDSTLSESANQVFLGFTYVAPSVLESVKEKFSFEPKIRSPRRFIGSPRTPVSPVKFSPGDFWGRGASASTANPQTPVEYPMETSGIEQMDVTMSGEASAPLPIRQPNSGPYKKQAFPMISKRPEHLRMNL

[6] = test system: Monocyte; assay: Inhibition of LPS-stimulated TNFalpha production in monocytes; assay type: functional, Homo sapiens
[7] = molecular target: Mitogen-activated protein kinase 14 (Homo sapiens, UniProt Q16539); assay: Inhibition of p38alpha
Chain of Mitogen-activated protein kinase 14 (Q16539 whole entry): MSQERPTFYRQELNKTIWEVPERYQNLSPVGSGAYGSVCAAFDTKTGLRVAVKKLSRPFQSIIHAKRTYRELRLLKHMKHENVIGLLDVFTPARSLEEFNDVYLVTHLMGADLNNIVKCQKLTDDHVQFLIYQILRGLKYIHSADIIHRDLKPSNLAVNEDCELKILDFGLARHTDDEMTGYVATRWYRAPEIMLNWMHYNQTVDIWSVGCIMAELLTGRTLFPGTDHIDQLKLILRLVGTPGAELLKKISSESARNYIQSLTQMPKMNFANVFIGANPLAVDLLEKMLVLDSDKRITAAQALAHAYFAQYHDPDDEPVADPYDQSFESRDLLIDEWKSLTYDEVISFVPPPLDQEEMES

[8] = molecular target: Proto-oncogene tyrosine-protein kinase Src (Homo sapiens, UniProt P12931); assay: Inhibition of Src
Chain of Proto-oncogene tyrosine-protein kinase Src (P12931 2-536 limits assumed): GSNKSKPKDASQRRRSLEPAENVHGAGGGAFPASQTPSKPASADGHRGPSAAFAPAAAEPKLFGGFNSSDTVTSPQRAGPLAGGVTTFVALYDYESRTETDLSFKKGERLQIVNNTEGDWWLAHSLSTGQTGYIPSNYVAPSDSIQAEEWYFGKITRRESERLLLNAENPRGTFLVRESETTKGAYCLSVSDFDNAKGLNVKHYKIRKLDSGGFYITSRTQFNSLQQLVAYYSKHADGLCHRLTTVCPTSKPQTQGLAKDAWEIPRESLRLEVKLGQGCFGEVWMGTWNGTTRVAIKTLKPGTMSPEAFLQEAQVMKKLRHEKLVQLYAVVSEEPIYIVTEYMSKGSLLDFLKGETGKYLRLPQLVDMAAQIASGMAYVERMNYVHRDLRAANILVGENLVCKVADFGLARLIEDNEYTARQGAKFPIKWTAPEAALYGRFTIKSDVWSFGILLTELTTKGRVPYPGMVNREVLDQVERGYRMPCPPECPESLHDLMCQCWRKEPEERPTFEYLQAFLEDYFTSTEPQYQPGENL

[9] = molecular target: Protein kinase C alpha type (Homo sapiens, UniProt P17252); assay: Inhibition of PKCalpha
[10] = molecular target: CYP3A4 (Homo sapiens, UniProt P08684); assay: Inhibition of CYP3A4 at 3 uM; assay type: ADME
Chain of CYP3A4 (P08684 whole entry): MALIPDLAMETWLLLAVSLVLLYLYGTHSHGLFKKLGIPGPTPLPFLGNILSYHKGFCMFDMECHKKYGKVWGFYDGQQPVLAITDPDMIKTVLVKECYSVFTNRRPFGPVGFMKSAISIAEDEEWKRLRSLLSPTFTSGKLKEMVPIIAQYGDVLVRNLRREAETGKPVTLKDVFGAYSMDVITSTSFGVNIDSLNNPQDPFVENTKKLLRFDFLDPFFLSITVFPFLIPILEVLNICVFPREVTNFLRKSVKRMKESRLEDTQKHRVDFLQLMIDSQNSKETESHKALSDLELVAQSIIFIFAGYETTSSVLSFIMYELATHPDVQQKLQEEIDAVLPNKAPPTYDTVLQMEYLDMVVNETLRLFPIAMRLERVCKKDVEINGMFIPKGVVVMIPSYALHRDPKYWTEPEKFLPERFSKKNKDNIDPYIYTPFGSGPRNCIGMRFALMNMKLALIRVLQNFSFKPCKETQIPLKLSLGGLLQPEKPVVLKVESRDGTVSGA

[11] = test system: Rattus norvegicus; assay: AUC (0 to infinity) in Sprague-Dawley rat at 25 mg/kg, po; assay type: ADME, organism-based, Plasma; design: dose 25 mg/kg, route oral; conditions: in vivo
Method in brief: (§1)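 Female Sprague-Dawley rats were dosed by the iv or oral route. Parameters are reported as means of individual-animal pharmacokinetic values.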

[12] = Half life in Sprague-Dawley rat at 5 mg/kg, iv; assay type: ADME, organism-based; design: dose 5 mg/kg, route intravenous; conditions: in vivo; method in brief: as §1
[13] = Plasma clearance in Sprague-Dawley rat at 5 mg/kg, iv; assay type: ADME, organism-based; design: dose 5 mg/kg, route intravenous; method in brief: as §1
[14] = Half life in Sprague-Dawley rat at 25 mg/kg, po; assay type: ADME, organism-based; design: dose 25 mg/kg, route oral; conditions: in vivo; method in brief: as §1
[15] = Volume of distribution at steady state in Sprague-Dawley rat at 5 mg/kg, iv; assay type: ADME, organism-based; design: dose 5 mg/kg, route intravenous; conditions: in vivo, read-out: Vss; method in brief: as §1
[16] = Permeability at pH 7.4 by PAMPA method; assay type: ADME; conditions: read-out: permeability
Method in brief: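 Passive permeability was measured by high-resolution PAMPA at pH 7.4.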

[17] = Bioavailability in Sprague-Dawley rat at 25 mg/kg, po; assay type: ADME, organism-based; conditions: in vivo; method in brief: as §1
[18] = physchem; conditions: buffer, pH 7.4
[19] = molecular target: Epidermal growth factor receptor (Homo sapiens, UniProt P00533)
Chain of Epidermal growth factor receptor (P00533 whole entry): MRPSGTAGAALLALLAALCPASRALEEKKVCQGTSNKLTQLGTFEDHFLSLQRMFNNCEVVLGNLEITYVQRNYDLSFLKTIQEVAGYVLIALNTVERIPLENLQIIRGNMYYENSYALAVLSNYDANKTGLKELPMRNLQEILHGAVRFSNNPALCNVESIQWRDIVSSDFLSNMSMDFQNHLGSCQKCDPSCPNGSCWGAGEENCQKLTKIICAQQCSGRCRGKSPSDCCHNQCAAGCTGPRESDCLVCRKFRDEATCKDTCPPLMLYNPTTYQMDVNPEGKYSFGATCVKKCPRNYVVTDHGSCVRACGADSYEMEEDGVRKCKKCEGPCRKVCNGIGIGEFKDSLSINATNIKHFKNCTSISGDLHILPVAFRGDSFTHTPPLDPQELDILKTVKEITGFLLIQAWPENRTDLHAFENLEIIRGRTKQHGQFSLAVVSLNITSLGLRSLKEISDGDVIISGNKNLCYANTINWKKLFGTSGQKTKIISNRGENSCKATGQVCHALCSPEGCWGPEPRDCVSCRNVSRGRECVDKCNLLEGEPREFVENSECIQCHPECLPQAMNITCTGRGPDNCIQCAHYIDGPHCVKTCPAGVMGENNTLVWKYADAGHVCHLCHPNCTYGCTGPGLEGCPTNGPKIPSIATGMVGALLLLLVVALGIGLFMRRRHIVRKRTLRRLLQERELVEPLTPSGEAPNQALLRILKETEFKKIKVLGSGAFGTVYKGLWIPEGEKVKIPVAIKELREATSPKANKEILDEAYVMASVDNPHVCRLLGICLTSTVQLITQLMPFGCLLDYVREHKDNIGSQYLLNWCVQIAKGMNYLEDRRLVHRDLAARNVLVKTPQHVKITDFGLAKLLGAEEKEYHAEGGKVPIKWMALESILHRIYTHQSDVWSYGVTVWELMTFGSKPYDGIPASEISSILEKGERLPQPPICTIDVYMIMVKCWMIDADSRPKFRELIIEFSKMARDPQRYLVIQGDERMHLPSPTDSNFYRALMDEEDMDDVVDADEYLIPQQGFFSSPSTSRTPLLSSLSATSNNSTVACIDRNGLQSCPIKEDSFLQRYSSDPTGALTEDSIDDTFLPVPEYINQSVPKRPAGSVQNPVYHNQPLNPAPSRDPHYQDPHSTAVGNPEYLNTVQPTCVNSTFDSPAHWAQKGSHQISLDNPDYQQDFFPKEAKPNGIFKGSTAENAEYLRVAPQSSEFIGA

[20] = molecular target: Cytochrome P450 3A4 (Homo sapiens, UniProt P08684)
Chain of Cytochrome P450 3A4 (P08684 whole entry): as the sequence (P08684 whole entry) above

[21] = molecular target: CaM kinase II (Homo sapiens, UniProt Q13557+Q13555+Q13554+Q9UQM7)
[22] = Metabolic stability in rat liver microsomes; assay type: ADME, Microsome
Method in brief: (§2)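 Compound was incubated with liver microsomes from the stated species. Stability is expressed as parent half-life (t1/2, min). Metabolites were also profiled.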

[23] = Metabolic stability in mouse liver microsomes; assay type: ADME, Microsome; method in brief: as §2
[24] = Metabolic stability in human liver microsomes; assay type: ADME, Microsome; method in brief: as §2

IC50 [1] [µM]	IC50 [4] [µM]	IC50 [5] [µM]	IC50 [9] [µM]	solubility [18] [µg/mL]	SMILES	Activity [3] [µM]	Inhibitory concentration [6] [nM]	further results
0.02	10.3	> 40	> 40	–	N#Cc1cnc2c(F)cc(NCc3c[nH]cn3)cc2c1Nc1ccc(F)c(Cl)c1	>10	510	IC50 [2]: > 40 µM; IC50 [7]: > 40 µM; IC50 [8]: 20 µM; inhibition at 3 µM [10]: 96%
–	> 100	> 100	> 100	< 10	N#Cc1cnc2c(Br)cc(NCc3cn[nH]n3)cc2c1Nc1ccc(F)c(Cl)c1	3.5	74	AUC/dose [11]: < 10 ng·kg·h/mg/mL; half-life [12]: 3.2 h; clearance [13]: 29 mL/min/kg; half-life [14]: 3.9 h; Vd [15]: 2.7 L/kg; Papp [16]: < 5 ×10⁻⁶ cm/s; bioavailability [17]: 2%
0.002	–	–	–	–	N#Cc1cnc2c(Cl)cc(NCc3nn[nH]n3)cc2c1Nc1ccc(F)c(Cl)c1	>20	>5000	–
–	76.1	18.8	> 40	< 10	CCCc1[nH]cnc1CNc1cc(Cl)c2ncc(C#N)c(Nc3ccc(F)c(Cl)c3)c2c1	5.6	220	IC50 [2]: 62.7 µM; IC50 [20]: 16 µM; half-life [12]: 1.2 h; clearance [13]: > 100 mL/min/kg; IC50 [7]: > 40 µM; Vd [15]: 12.2 L/kg; IC50 [8]: > 40 µM; Papp [16]: < 5 ×10⁻⁶ cm/s; IC50 [21]: > 40 µM
–	> 40	> 40	> 40	< 10	N#Cc1cnc2c(Cl)cc(NCc3cccc[n+]3[O-])cc2c1Nc1ccc(F)c(Cl)c1	11.4	1500	IC50 [2]: 40.1 µM; AUC/dose [11]: < 10 ng·kg·h/mg/mL; IC50 [20]: 18 µM; half-life [12]: 0.8 h; clearance [13]: 38 mL/min/kg; half-life [14]: 4.2 h; IC50 [7]: > 40 µM; Vd [15]: 1.6 L/kg; IC50 [19]: 2.9 µM; IC50 [8]: > 40 µM; Papp [16]: < 5 ×10⁻⁶ cm/s; bioavailability [17]: < 1%; IC50 [21]: > 40 µM
0.02	40.1	> 100	23.4	< 10	N#Cc1cnc2c(Cl)cc(NCc3cnc[nH]3)cc2c1Nc1ccc(F)c(Cl)c1	4.9	350	IC50 [2]: 40.2 µM; half-life [22]: 0.583 h; AUC/dose [11]: 24 ng·kg·h/mg/mL; half-life [12]: 4.4 h; clearance [13]: 19 mL/min/kg; half-life [14]: 8.1 h; IC50 [7]: 11.2 µM; Vd [15]: 2.4 L/kg; half-life [23]: 0.383 h; half-life [24]: 0.517 h; IC50 [8]: 19.9 µM; Papp [16]: < 5 ×10⁻⁶ cm/s; bioavailability [17]: 2%; IC50 [21]: > 40 µM
0.83	–	–	–	–	N#Cc1cnc2c(OCC(O)CO)cc(NCc3cnc[nH]3)cc2c1Nc1ccc(F)c(Cl)c1 (stereo not drawn)	–	–	–

The next lines start with the compound.

SMILES	IC50 [1] [µM]	IC50 [4] [µM]	IC50 [5] [µM]	IC50 [9] [µM]	solubility [18] [µg/mL]	Activity [3] [µM]	Inhibitory concentration [6] [nM]	further results
N#Cc1cnc2c(Cl)cc(NCc3cccc(N4CCOCC4)n3)cc2c1Nc1ccc(F)c(Cl)c1	0.35	–	–	–	–	–	–	–
CC(=O)c1cc(NCc2c[nH]cn2)cc2c(Nc3ccc(F)c(Cl)c3)c(C#N)cnc12	–	–	–	–	–	>10	580	IC50 [19]: 0.156 µM
Cn1cncc1CNc1cc(Cl)c2ncc(C#N)c(Nc3ccc(F)c(Cl)c3)c2c1	–	–	–	–	–	>20	–	–
N#Cc1cnc2c(Br)cc(NCc3cn(CCN4CCOCC4)cn3)cc2c1Nc1ccc(F)c(Cl)c1	–	–	–	–	69 (≈ 118 µM)	8.95	430	–
CS(=O)(=O)CCn1cnc(CNc2cc(Br)c3ncc(C#N)c(Nc4ccc(F)c(Cl)c4)c3c2)c1	–	–	–	–	–	>20	1000	–
N#Cc1cnc2c(Cl)cc(NCc3cccnc3)cc2c1Nc1ccc(F)c(Cl)c1	–	–	–	–	–	20	>1000	IC50 [19]: > 5 µM
COC(=O)c1[nH]cnc1CNc1cc(Br)c2ncc(C#N)c(Nc3ccc(F)c(Cl)c3)c2c1	–	–	–	–	–	>20	2000	–
N#Cc1cnc2c(Cl)cc(NCCc3c[nH]cn3)cc2c1Nc1ccc(F)c(Cl)c1	–	–	–	–	–	>20	–	–
